# Results taken from ChEMBL document CHEMBL1153548 (Antimicrob Agents Chemother, 2007).
# Key:
# Streptococcus pneumoniae [1] = test: Antimicrobial activity against amoxicillin-resistant Streptococcus pneumoniae; type: functional
# [2] = Terminal half life in Chinchilla lanigera at 15 mg/kg, iv; type: ADME, organism-based; set-up: dose 15 mg/kg, route intravenous; conditions: in vivo, read-out: beta t1/2 (converted)
# In short: (§1)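 Conscious, freely moving chinchillas were cannulated in the femoral artery and jugular vein. […] Arterial plasma was taken predose, at time zero and at 10-12 points up to 180 min, then stored at –60°C. Unbound drug was measured by ultrafiltration (1,500 x g, 15 min, 37°C) followed by C18 solid-phase extraction and HPLC.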
# [3] = Cmax in Chinchilla lanigera at 40 mg/kg, iv followed by local dose of 13 to 235 ug/kg into intra-middle ear; type: ADME, organism-based; set-up: dose 40 mg/kg, route intravenous; conditions: in vivo; in short: as §1
# [4] = Cmax in Chinchilla lanigera at 15 mg/kg, iv followed by local dose of 13 to 235 ug/kg into intra-middle ear; type: ADME, organism-based; set-up: dose 15 mg/kg, route intravenous; conditions: in vivo; in short: as §1
# [5] = Efflux clearance from middle ear fluid to plasma in Chinchilla lanigera assessed as unbound Km at 40000 ug/kg, iv followed by local dose of 19 ug/kg into intra-middle ear by compartmental microdialysis; type: ADME, organism-based
# Streptococcus pneumoniae [6] = test: Antimicrobial activity against amoxicillin-intermediate resistant Streptococcus pneumoniae; type: functional
# Streptococcus pneumoniae [7] = test: Antimicrobial activity against Streptococcus pneumoniae WT3 infected in bolus iv dosed Chinchilla lanigera assessed as log reduction in bacterial count within 5 hrs of additional local drug administration into intra-middle ear; type: functional
# In short: (§2)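 Awake chinchillas with 50 CFU S. pneumoniae WT3 in 100 µl PBS inoculated into both middle ear bullae. […] MEF (30-100 µl) was drawn at 1 h predose and at 1, 2, 5, 8 and 10 h. It was serially diluted and plated on 5% sheep blood agar at 37°C under 10% CO2, with counts read at 24 and 48 h. Detection threshold was 25 CFU/ml.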
# [8] = Efflux clearance from middle ear fluid to plasma in Chinchilla lanigera assessed as unbound Km at 15000 ug/kg, iv followed by local dose of 164 ug/kg into intra-middle ear by compartmental microdialysis; type: ADME, organism-based
# Streptococcus pneumoniae [9] = test: Antimicrobial activity against Streptococcus pneumoniae WT3 infected in bolus iv dosed Chinchilla lanigera assessed as log reduction in bacterial count within 10 hrs of additional local drug administration into intra-middle ear; type: functional; in short: as §2
# [10] = Efflux clearance from middle ear fluid to plasma in Chinchilla lanigera assessed as unbound Km at 40000 ug/kg, iv followed by local dose of 66 ug/kg into intra-middle ear by compartmental microdialysis; type: ADME, organism-based
# [11] = Efflux clearance from middle ear fluid to plasma in Chinchilla lanigera assessed as unbound Km at 40000 ug/kg, iv followed by local dose of 13 ug/kg into intra-middle ear by compartmental microdialysis; type: ADME, organism-based
# [12] = Efflux clearance from middle ear fluid to plasma in Streptococcus pneumoniae WT3-infected Chinchilla lanigera assessed as unbound Km at 40000 ug/kg, iv followed by local dose of 19 ug/kg into intra-middle ear by compartmental microdialysis; type: ADME, organism-based
# [13] = Efflux clearance from middle ear fluid to plasma in Chinchilla lanigera assessed as unbound Km at 40000 ug/kg, iv followed by local dose of […] into intra-middle ear by compartmental microdialysis; type: ADME, organism-based
# [14] = Terminal half life in Chinchilla lanigera at 40 mg/kg, iv; type: ADME, organism-based; set-up: dose 40 mg/kg, route intravenous; conditions: in vivo, read-out: beta t1/2 (converted); in short: as §1
# [15] = Efflux clearance from middle ear fluid to plasma in Streptococcus pneumoniae WT3-infected Chinchilla lanigera assessed as unbound Km at 40000 ug/kg, iv followed by local dose of 96 ug/kg into intra-middle ear by compartmental microdialysis; type: ADME, organism-based
compound,measurement,setting,value
CC1(C)S[C@@H]2[C@H](NC(=O)[C@H](N)c3ccc(O)cc3)C(=O)N2[C@H]1C(=O)O [AMOXICILLIN],MIC,Streptococcus pneumoniae [1],8 µg/mL
same,half-life,[2],18 min
same,Cmax,[3],8.8 µg/mL
same,Cmax,[4],111 µg/mL
same,Km,[5],34 µg/mL
same,MIC,Streptococcus pneumoniae [6],1 µg/mL
same,Activity,Streptococcus pneumoniae [7],5
same,Km,[8],17.8 µg/mL
same,Activity,Streptococcus pneumoniae [9],2
same,Km,[10],54.9 µg/mL
same,Km,[11],4.5 µg/mL
same,Km,[12],35.9 µg/mL
same,Km,[13],9.3 µg/mL
same,half-life,[14],18 min
same,Km,[15],48.6 µg/mL
